# What was measured:
# CCRF-CEM [1] = assay: Ratio of growth inhibition of CEM cells by drug to 2'-2'-difluorodeoxycytidine; format: functional, Homo sapiens
# CCRF-CEM [2] = assay: Growth inhibition of CEM cells by MTT assay in presence of dipyridamole; settings: Homo sapiens
# SF-539 = assay: Growth inhibition of SF539 cells; format: functional; settings: Homo sapiens
# [3] = Growth inhibition of AG6000 cells by SRB assay in presence of dipyridamole; format: functional, cell-based; settings: Homo sapiens
# Procedure, shortened: (§1)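 SRB growth assay run with the nucleoside transport inhibitor dipyridamole at 1 µM final. Cells were seeded at 5000/well and exposed to a range of drug concentrations for 72 h at 37 °C, 5% CO2. Media: DMEM for A2780 and the dCK-deficient AG6000; RPMI for A549, H292 and H460; each with 10% FCS and 20 mM HEPES. Relative growth was calculated against ODzero and untreated controls.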
# UACC-62 = assay: Growth inhibition of UACC62 cells; format: functional; settings: Homo sapiens
# SN12C = assay: Growth inhibition of SN12C cells; format: functional; settings: Homo sapiens
# OVCAR-8 = assay: Growth inhibition of OVCAR8 cells; format: functional; settings: Homo sapiens
# HOP-62 = assay: Growth inhibition in HOP62 cells; format: functional; settings: Homo sapiens
# MDA-MB-435 = assay: Growth inhibition of MDA-MB-435 cells; format: functional; settings: Homo sapiens
# NCI-H322M = assay: Growth inhibition of NCI-H322M cells; format: functional; settings: Homo sapiens
# K562 = assay: Growth inhibition of K562 cells; format: functional; settings: Homo sapiens
# A2780 [4] = assay: Growth inhibition of A2780 cells by SRB assay in presence of dipyridamole; format: functional, cell-based; settings: Homo sapiens; procedure, shortened: as §1
# U-251 = assay: Growth inhibition of U251 cells; format: functional; settings: Homo sapiens
# SF-268 = assay: Growth inhibition of SF268 cells; format: functional; settings: Homo sapiens
# TK-10 = assay: Growth inhibition of TK10 cells; format: functional; settings: Homo sapiens
# [5] = Growth inhibition of AG6000 cells by SRB assay; format: functional, cell-based; settings: Homo sapiens
# Procedure, shortened: (§2)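 Cells seeded at 5000/well and exposed to a range of drug concentrations for 72 h at 37 °C, 5% CO2, then read by SRB. A2780 and its dCK-deficient variant AG6000 were grown in DMEM; A549, H292 and H460 in RPMI; both media had 10% FCS and 20 mM HEPES. OD was read at 540 or 492 nm. Relative growth = (ODtreated − ODzero)/(ODcontrol − ODzero) × 100%, with ODzero taken at drug addition.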
# CCRF-CEM [6] = assay: Growth inhibition of dCK deficient CEM cells by MTT assay in presence of dipyridamole; settings: Homo sapiens
# A549 [7] = assay: Growth inhibition of A549 cells by SRB assay in presence of dipyridamole; format: functional, cell-based; settings: Homo sapiens; procedure, shortened: as §1
# MCF7 = assay: Growth inhibition of MCF7 cells; format: functional; settings: Homo sapiens
# PC-3 = assay: Growth inhibition of PC3 cells; format: functional; settings: Homo sapiens
# [8] = Growth inhibition in HS 578T cells; format: functional; settings: Homo sapiens
# M14 = assay: Growth inhibition of M14 cells; format: functional; settings: Homo sapiens
# SW1573 [9] = assay: Ratio of growth inhibition of SW1573 cells by drug to 2'-2'-difluorodeoxycytidine; format: functional, Homo sapiens
# CCRF-CEM [10] = assay: Growth inhibition of dCK deficient CEM cells by MTT assay; settings: Homo sapiens
# A498 = assay: Growth inhibition in A498 cells; format: functional; settings: Homo sapiens
# [11] = Ratio of growth inhibition of AG6000 cells by drug to 2'-2'-difluorodeoxycytidine; format: functional, Homo sapiens
# A2780 [12] = assay: Growth inhibition of A2780 cells by SRB assay; format: functional, cell-based; settings: Homo sapiens; procedure, shortened: as §2
# HOP-92 = assay: Growth inhibition in HOP92 cells; format: functional; settings: Homo sapiens
# SW-620 = assay: Growth inhibition of SW620 cells; format: functional; settings: Homo sapiens
# MOLT-4 = assay: Growth inhibition of MOLT4 cells; format: functional; settings: Homo sapiens
# COLO 205 = assay: Growth inhibition in COLO 205 cells; format: functional; settings: Homo sapiens
# UACC-257 = assay: Growth inhibition of UACC257 cells; format: functional; settings: Homo sapiens
# A549 [13] = assay: Growth inhibition of A549 cells by SRB assay; format: functional, cell-based; settings: Homo sapiens; procedure, shortened: as §2
# CCRF-CEM [14] = assay: Ratio of growth inhibition of dCK deficient CEM cells by drug to 2'-2'-difluorodeoxycytidine; format: functional, Homo sapiens
# SW1573 [15] = assay: Growth inhibition of SW1573 cells by SRB assay in presence of dipyridamole; format: functional, cell-based; settings: Homo sapiens
# Procedure, shortened: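 SW1573 cells cultured in DMEM, 10% FCS, 20 mM HEPES, 37 °C, 5% CO2. Plated at 5000 cells/well and given graded drug concentrations with the nucleoside transport inhibitor dipyridamole at 1 µM final, for 72 h. SRB read-out at OD 540 or 492 nm. Growth is expressed relative to time-zero and untreated wells.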
# SNB-75 = assay: Growth inhibition of SNB75 cells; format: functional; settings: Homo sapiens
# SK-MEL-2 = assay: Growth inhibition of SK-MEL-2 cells; format: functional; settings: Homo sapiens
# CCRF-CEM [16] = assay: Growth inhibition of CEM cells by MTT assay; settings: Homo sapiens
# UO-31 = assay: Growth inhibition of UO31 cells; format: functional; settings: Homo sapiens
# A2780 [17] = assay: Ratio of growth inhibition of A2780 cells by drug to 2'-2'-difluorodeoxycytidine; format: functional, Homo sapiens
# HT-29 = assay: Growth inhibition in HT29 cells; format: functional; settings: Homo sapiens
# NCI/ADR-RES = assay: Growth inhibition of NCI/ADR-RES cells; format: functional; settings: Homo sapiens
# KM12 = assay: Growth inhibition of KM12 cells; format: functional; settings: Homo sapiens
# [18] = Growth inhibition of H292 cells by SRB assay; format: functional, cell-based; settings: Homo sapiens, NCI-H292; procedure, shortened: as §2
# BT-549 = assay: Growth inhibition in BT549 cells; format: functional; settings: Homo sapiens
# ACHN = assay: Growth inhibition in ACHN cells; format: functional; settings: Homo sapiens
# 786-0 = assay: Growth inhibition in 786-0 cells; format: functional; settings: Homo sapiens
# [19] = Growth inhibition of H292 cells by SRB assay in presence of dipyridamole; format: functional, cell-based; settings: Homo sapiens, NCI-H292; procedure, shortened: as §1
# SNB-19 = assay: Growth inhibition of SNB19 cells; format: functional; settings: Homo sapiens
# [20] = Ratio of growth inhibition of H292 cells by drug to 2'-2'-difluorodeoxycytidine; format: functional, Homo sapiens
# DU-145 = assay: Growth inhibition in DU145 cells; format: functional; settings: Homo sapiens
# NCI-H460 [21] = assay: Growth inhibition of H460 cells by SRB assay; format: functional, cell-based; settings: Homo sapiens; procedure, shortened: as §2
# IGROV-1 = assay: Growth inhibition in IGROV1 cells; format: functional; settings: Homo sapiens
# SK-MEL-5 = assay: Growth inhibition of SK-MEL-5 cells; format: functional; settings: Homo sapiens
# NCI-H460 [22] = assay: Growth inhibition of H460 cells by SRB assay in presence of dipyridamole; format: functional, cell-based; settings: Homo sapiens; procedure, shortened: as §1
# NCI-H460 [23] = assay: Ratio of growth inhibition of H460 cells by drug to 2'-2'-difluorodeoxycytidine; format: functional, Homo sapiens
# NCI-H226 = assay: Growth inhibition of NCI-H226 cells; format: functional; settings: Homo sapiens
# LOX IMVI = assay: Growth inhibition of LOX IMVI cells; format: functional; settings: Homo sapiens
# A549 [24] = assay: Growth inhibition in A549 cells; format: functional; settings: Homo sapiens
# CAKI-1 = assay: Growth inhibition in CAKI1 cells; format: functional; settings: Homo sapiens
# EKVX = assay: Growth inhibition in EKVX cells; format: functional; settings: Homo sapiens
# HCT-116 = assay: Growth inhibition in HCT116 cells; format: functional; settings: Homo sapiens
# NCI-H23 = assay: Growth inhibition of NCI-H23 cells; format: functional; settings: Homo sapiens
# SK-MEL-28 = assay: Growth inhibition of SK-MEL-28 cells; format: functional; settings: Homo sapiens
# A549 [25] = assay: Ratio of growth inhibition of A549 cells by drug to 2'-2'-difluorodeoxycytidine; format: functional, Homo sapiens
# NCI-H522 = assay: Growth inhibition of NCI-H522 cells; format: functional; settings: Homo sapiens
# SF-295 = assay: Growth inhibition of SF295 cells; format: functional; settings: Homo sapiens
# MDA-MB-231 = assay: Growth inhibition of MDA-MB-231 cells; format: functional; settings: Homo sapiens
# OVCAR-3 = assay: Growth inhibition of OVCAR-3 cells; format: functional; settings: Homo sapiens
# HCT-15 = assay: Growth inhibition in HCT15 cells; format: functional; settings: Homo sapiens
# SW1573 [26] = assay: Growth inhibition of SW1573 cells by SRB assay; format: functional, cell-based; settings: Homo sapiens
# Procedure, shortened: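 SW1573 NSCLC cells grown in DMEM with 10% FCS and 20 mM HEPES at 37 °C, 5% CO2. Seeded at 5000 cells/well and exposed to a range of drug concentrations for 72 h, then SRB assay. OD read at 540 or 492 nm. Relative growth = (ODtreated − ODzero)/(ODcontrol − ODzero) × 100%, with ODzero taken at drug addition.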
# SK-OV-3 = assay: Growth inhibition of SKOV3 cells; format: functional; settings: Homo sapiens
# NCI-H460 [27] = assay: Growth inhibition of NCI-H460 cells; format: functional; settings: Homo sapiens
# OVCAR-5 = assay: Growth inhibition of OVCAR5 cells; format: functional; settings: Homo sapiens
smiles,measurement,setting,value
CN(CCCCCl)P(=O)(OCc1ccc([N+](=O)[O-])o1)OC[C@H]1O[C@@H](n2ccc(N)nc2=O)C(F)(F)[C@@H]1O (some centres undefined),Ratio IC50,CCRF-CEM [1],15
same,IC50,CCRF-CEM [2],4000 nM
same,GI50,SF-539,42 nM
same,IC50,[3],6000 nM
same,GI50,UACC-62,1100 nM
same,GI50,SN12C,490 nM
same,GI50,OVCAR-8,110 nM
same,GI50,HOP-62,500 nM
same,GI50,MDA-MB-435,470 nM
same,GI50,NCI-H322M,3500 nM
same,GI50,K562,13000 nM
same,IC50,A2780 [4],400 nM
same,GI50,U-251,780 nM
same,GI50,SF-268,260 nM
same,GI50,TK-10,1500 nM
same,IC50,[5],5000 nM
same,IC50,CCRF-CEM [6],17000 nM
same,IC50,A549 [7],> 500 nM
same,GI50,MCF7,450 nM
same,GI50,PC-3,1800 nM
same,GI50,[8],46000 nM
same,GI50,M14,54 nM
same,Ratio IC50,SW1573 [9],5.8
same,IC50,CCRF-CEM [10],13000 nM
same,GI50,A498,5800 nM
same,Ratio IC50,[11],0.25
same,IC50,A2780 [12],8 nM
same,GI50,HOP-92,150 nM
same,GI50,SW-620,38000 nM
same,GI50,MOLT-4,770 nM
same,GI50,COLO 205,7500 nM
same,GI50,UACC-257,17000 nM
same,IC50,A549 [13],79 nM
same,Ratio IC50,CCRF-CEM [14],0.26
same,IC50,SW1573 [15],> 500 nM
same,GI50,SNB-75,13000 nM
same,GI50,SK-MEL-2,80000 nM
same,IC50,CCRF-CEM [16],2000 nM
same,GI50,UO-31,400 nM
same,Ratio IC50,A2780 [17],5.3
same,GI50,HT-29,30000 nM
same,GI50,NCI/ADR-RES,230 nM
same,GI50,KM12,15000 nM
same,IC50,[18],37 nM
same,GI50,BT-549,1600 nM
same,GI50,ACHN,38 nM
same,GI50,786-0,62 nM
same,IC50,[19],330 nM
same,GI50,SNB-19,260 nM
same,Ratio IC50,[20],2.8
same,GI50,DU-145,190 nM
same,IC50,NCI-H460 [21],77 nM
same,GI50,IGROV-1,14000 nM
same,GI50,SK-MEL-5,3200 nM
same,IC50,NCI-H460 [22],> 500 nM
same,Ratio IC50,NCI-H460 [23],7.7
same,GI50,NCI-H226,16000 nM
same,GI50,LOX IMVI,760 nM
same,GI50,A549 [24],730 nM
same,GI50,CAKI-1,220 nM
same,GI50,EKVX,2500 nM
same,GI50,HCT-116,1100 nM
same,GI50,NCI-H23,74 nM
same,GI50,SK-MEL-28,20000 nM
same,Ratio IC50,A549 [25],5.6
same,GI50,NCI-H522,15000 nM
same,GI50,SF-295,880 nM
same,GI50,MDA-MB-231,25000 nM
same,GI50,OVCAR-3,3200 nM
same,GI50,HCT-15,54000 nM
same,IC50,SW1573 [26],92 nM
same,GI50,SK-OV-3,2200 nM
same,GI50,NCI-H460 [27],300 nM
same,GI50,OVCAR-5,1900 nM
